In brackets after ≈: the same amount, converted by molar mass. Activity calls are given as the source filed them. The calls are words filed in the database; no cut-off is given here.
Legend:
Mus musculus [1] = assay: Antiinflammatory activity in mouse assessed as inhibition of xylene-induced ear edema at 25 mg/kg, po administered 3 hrs before xylene challenge relative to control; type: functional
Summary of the method: (§1)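 Oral dosing-level study: compound suspended in 0.5% CMC-Na and given po at 25 or 12.5 mg/kg, 0.4 mL/20 g; vehicle controls received CMC-Na. Xylene ear challenge was applied 3 h after dosing. Edema was measured as the ear-plug weight difference and reported as % reduction versus vehicle controls.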

Staphylococcus aureus [2] = assay: Antibacterial activity against methicillin-resistant Staphylococcus aureus CCARM 3506 after 24 hrs by two-fold serial dilution method; type: functional; conditions: CCARM 3506, 24 h
Summary of the method: (§2)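 Broth microdilution in Mueller-Hinton broth. Bacteria grown to mid-log phase, diluted 1000-fold, and inoculated at 10⁵ CFU/mL. Test compounds in DMSO, final DMSO not above 0.05%, final concentrations 64-0.5 µg/mL. Incubation 24 h at 37 °C, growth read as absorbance at 650 nm. MIC taken as the lowest concentration giving complete growth inhibition. Run three times.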

Staphylococcus aureus [3] = assay: Ratio of oxacillin MIC to compound MIC for methicillin-resistant Staphylococcus aureus CCARM 3506 after 24 hrs by two-fold serial dilution method; type: functional
Staphylococcus aureus [4] = assay: Antibacterial activity against quinolone-resistant Staphylococcus aureus CCARM 3505 after 24 hrs by two-fold serial dilution method; type: functional; conditions: CCARM 3505, 24 h; summary of the method: as §2
Mus musculus [5] = assay: Antiinflammatory activity in mouse assessed as inhibition of xylene-induced ear edema at 50 mg/kg, po administered 1 hr before xylene challenge relative to control; type: functional; conditions: read-out: INH
Summary of the method: (§3)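 Compound was homogenized in 0.5% CMC-Na and given orally at 50 mg/kg, 0.4 mL/20 g; controls got CMC-Na vehicle only. Xylene was applied to the ear 1, 2, 3, 4, 5 or 24 h after dosing. Edema was measured as the weight difference of 7 mm ear plugs and reported as % reduction versus vehicle controls.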

Staphylococcus aureus [6] = assay: Ratio of norfloxacin MIC to compound MIC for methicillin-resistant Staphylococcus aureus CCARM 3506 after 24 hrs by two-fold serial dilution method; type: functional
Staphylococcus aureus [7] = assay: Antibacterial activity against Staphylococcus aureus 503 after 24 hrs by two-fold serial dilution method; type: functional; conditions: Staphylococcus aureus, 503, 24 h; summary of the method: as §2
Staphylococcus aureus [8] = assay: Antibacterial activity against quinolone-resistant Staphylococcus aureus CCARM 3519 after 24 hrs by two-fold serial dilution method; type: functional; conditions: CCARM 3519, 24 h; summary of the method: as §2
Mus musculus [9] = assay: Antiinflammatory activity in mouse assessed as inhibition of xylene-induced ear edema at 50 mg/kg, po administered 5 hrs before xylene challenge relative to control; type: functional; summary of the method: as §3
Staphylococcus aureus [10] = assay: Antibacterial activity against Staphylococcus aureus 209 after 24 hrs by two-fold serial dilution method; type: functional; conditions: Staphylococcus aureus, 209, 24 h; summary of the method: as §2
Mus musculus [11] = assay: Antiinflammatory activity in mouse assessed as inhibition of xylene-induced ear edema at 12.5 mg/kg, po administered 3 hrs before xylene challenge relative to control; type: functional; summary of the method: as §1
Mus musculus [12] = assay: Antiinflammatory activity in mouse assessed as inhibition of xylene-induced ear edema at 50 mg/kg, po administered 3 hrs before xylene challenge relative to control; type: functional; summary of the method: as §3
Mus musculus [13] = assay: Antiinflammatory activity in mouse assessed as inhibition of xylene-induced ear edema at 50 mg/kg, po administered 24 hrs before xylene challenge relative to control; type: functional, organism-based; summary of the method: as §3
Staphylococcus aureus [14] = assay: Antibacterial activity against Staphylococcus aureus RN4220 after 24 hrs by two-fold serial dilution method; type: functional; conditions: RN4220, 24 h; summary of the method: as §2
Mus musculus [15] = assay: Antiinflammatory activity in mouse assessed as inhibition of xylene-induced ear edema at 50 mg/kg, po administered 4 hrs before xylene challenge relative to control; type: functional; summary of the method: as §3
Staphylococcus aureus [16] = assay: Antibacterial activity against methicillin-resistant Staphylococcus aureus CCARM 3167 after 24 hrs by two-fold serial dilution method; type: functional; conditions: CCARM 3167, 24 h; summary of the method: as §2
Candida albicans = assay: Antifungal activity against Candida albicans 7535 by two-fold serial dilution method; type: functional
Escherichia coli [17] = assay: Antibacterial activity against Escherichia coli KCTC 1924 after 24 hrs by two-fold serial dilution method; type: functional; conditions: KCTC 1924, 24 h
Summary of the method: (§4)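 Broth microdilution in Mueller-Hinton broth over final concentrations of 64–0.5. Bacteria were grown to mid-log phase and diluted 1000-fold, then inoculated at 10⁵ CFU/mL. Compounds were dissolved in DMSO, with final DMSO at most 0.05%. Plates were incubated 24 h at 37 °C and growth read as absorbance at 650 nm. MIC is the concentration giving complete growth inhibition. Three independent runs.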

Pseudomonas aeruginosa [18] = assay: Antibacterial activity against Pseudomonas aeruginosa 2742 after 24 hrs by two-fold serial dilution method; type: functional; conditions: Pseudomonas aeruginosa, 2742, 24 h; summary of the method: as §4
Salmonella typhimurium = assay: Antibacterial activity against Salmonella typhimurium 2421 after 24 hrs by two-fold serial dilution method; type: functional, Salmonella enterica subsp. enterica serovar Typhimurium; conditions: Salmonella enterica, 2421, 24 h; summary of the method: as §4
Mus musculus [19] = assay: Antiinflammatory activity in mouse assessed as inhibition of xylene-induced ear edema at 50 mg/kg, ip administered 30 mins before xylene challenge relative to control; type: functional
Summary of the method: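 Mice received compound freshly dissolved in DMSO, 50 mg/kg ip at 0.05 mL/20 g body weight; vehicle controls got DMSO alone. After 30 min, 20 µL xylene was applied to the right ear. After a further 30 min, 7 mm plugs were cut from treated and untreated ears and edema taken as their weight difference. Result is % edema reduction versus vehicle controls.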

Streptococcus mutans = assay: Antibacterial activity against Streptococcus mutans 3065 after 24 hrs by two-fold serial dilution method; type: functional; conditions: Streptococcus mutans, 3065, 24 h; summary of the method: as §4
Pseudomonas aeruginosa [20] = assay: Antibacterial activity against Pseudomonas aeruginosa 2004 after 24 hrs by two-fold serial dilution method; type: functional; conditions: Pseudomonas aeruginosa, 2004, 24 h; summary of the method: as §4
Escherichia coli [21] = assay: Antibacterial activity against Escherichia coli CCARM 1356 after 24 hrs by two-fold serial dilution method; type: functional; conditions: CCARM 1356, 24 h; summary of the method: as §4
Mus musculus [22] = assay: Antiinflammatory activity in mouse assessed as inhibition of xylene-induced ear edema at 50 mg/kg, po administered 2 hrs before xylene challenge relative to control; type: functional; conditions: read-out: INH; summary of the method: as §3

For `N=C(N)N/N=C/c1cn(-c2ccccc2)nc1-c1cccc(Cl)c1`, the inhibition in vivo at 25 mg/kg (Mus musculus [1]) was 39.3%, the MIC (Staphylococcus aureus [2]) was 1 µg/mL (≈ 2.95 µM) and the Ratio (Staphylococcus aureus [3]) was 64. It also gave an MIC (Staphylococcus aureus [4]) of 2 µg/mL (≈ 5.9 µM), an inhibition in vivo at 50 mg/kg (Mus musculus [5]) of 26.9% and a Ratio (Staphylococcus aureus [6]) of 4. The MIC (Staphylococcus aureus [7]) was 2 µg/mL (≈ 5.9 µM), the MIC (Staphylococcus aureus [8]) was 2 µg/mL (≈ 5.9 µM) and the inhibition in vivo at 50 mg/kg (Mus musculus [9]) was 35.2%. For the same compound, the MIC (Staphylococcus aureus [10]) was 2 µg/mL (≈ 5.9 µM), the inhibition in vivo at 12.5 mg/kg (Mus musculus [11]) was 56.7% and the inhibition in vivo at 50 mg/kg (Mus musculus [12]) was 50.9%. For the same compound, the inhibition (Mus musculus [13]) was “inactive”, the MIC (Staphylococcus aureus [14]) was 2 µg/mL (≈ 5.9 µM) and the inhibition in vivo at 50 mg/kg (Mus musculus [15]) was 4.39%. It also gave an MIC (Staphylococcus aureus [16]) of 1 µg/mL (≈ 2.95 µM), an MIC (Candida albicans) of 1 µg/mL (≈ 2.95 µM) and an MIC (Escherichia coli [17]) of 1 µg/mL (≈ 2.95 µM). For the same compound, the MIC (Pseudomonas aeruginosa [18]) was greater than 64 µg/mL, the MIC (Salmonella typhimurium) was 8 µg/mL (≈ 23.6 µM) and the inhibition in vivo at 50 mg/kg (Mus musculus [19]) was 93.6%. The MIC (Streptococcus mutans) was 8 µg/mL (≈ 23.6 µM), the MIC (Pseudomonas aeruginosa [20]) was greater than 64 µg/mL and the MIC (Escherichia coli [21]) was 16 µg/mL (≈ 47.2 µM).
In the case of `COc1ccc2c(c1)c(CC(=O)O)c(C)n2C(=O)c1ccc(Cl)cc1` [INDOMETHACIN], the inhibition in vivo at 25 mg/kg (Mus musculus [1]) is reported as 53.9%, the inhibition in vivo at 50 mg/kg (Mus musculus [5]) is reported as 29.7% and the inhibition in vivo at 50 mg/kg (Mus musculus [22]) is reported as 9.93%. It also gave an inhibition in vivo at 50 mg/kg (Mus musculus [9]) of 26.9%, an inhibition in vivo at 12.5 mg/kg (Mus musculus [11]) of 56.3% and an inhibition in vivo at 50 mg/kg (Mus musculus [12]) of 23%. For the same compound, the inhibition (Mus musculus [13]) was “inactive”, the inhibition in vivo at 50 mg/kg (Mus musculus [15]) was 34.9% and the inhibition in vivo at 50 mg/kg (Mus musculus [19]) was 45.2%.
